Assay results as given in ChEMBL document CHEMBL1129403, “Analogs of 3-hydroxy-1H-1-benzazepine-2,5-dione: structure-activity relationship at N-methyl-D-aspartate receptor glycine sites” (J Med Chem, 1996).
pIC50: −log10 of the molar value. Where “and” joins values, the source holds several entries; their conditions need not be identical. Equal values may be shown once.

How the values were obtained:
[1] = target: T1, Glutamate receptor ionotropic, AMPA (Rattus norvegicus) (UniProt P19491+P19492+P19493+P19490); assay: Inhibition of AMPA(glutamate) preferring non-NMDA receptors was measured in oocytes expressing rat brain poly(A)+ RNA. Number of cells examined are 4; format: functional, cell-based; details: Oocyte
Method in brief: (§1)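 Oocytes injected with rat cerebral cortex poly(A)+ RNA, two-electrode voltage clamp. Currents elicited by 10 µM AMPA. Kb derived from partial concentration-inhibition curves by generalized Cheng-Prusoff, using AMPA EC50 5.89 µM and slope 1.96.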

Mus musculus = assay: In vivo potency in mouse maximum electroshock-inducedseizure after i.v. administration; format: functional; details: iv
[2] = target: T2, Glutamate NMDA receptor (Rattus norvegicus) (UniProt P35439+Q00959+Q00960+Q00961+Q62645+Q8VHN2+Q9R1M7); assay: Inhibition of NMDA(glycine) receptors was measured in oocytes expressing cloned rat brain receptor subunits (NR1a/2C). Number of cells examined are 4; format: functional, cell-based; details: Oocyte
Glutamate NMDA receptor [3] = assay: Inhibition of [3H]5,7-dichlorokynurenic acid(DCKA) binding to N-methyl-d-aspartate receptors(NMDA) of rat brain cortical membranes; format: cell membranes, Membrane
Method in brief: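 [³H]DCKA (15-20 nM) incubated with well-washed rat cortical membranes and nine concentrations (up to 100 µM) in 50 mM HEPES-KOH, pH 7.5, for 30 min on ice. Reaction stopped by filtration and filter-bound radioactivity counted by liquid scintillation. IC50 taken from a sigmoidal fit.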

[4] = Ratio of binding affinities of NMDA / AMPA
Method in brief: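 Steady-state selectivity index: Kb AMPA divided by Kb NMDA, with both Kb values taken from oocyte recordings.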

[5] = target: T1, Glutamate receptor ionotropic, AMPA (Rattus norvegicus); assay: Inhibition of AMPA(glutamate) preferring non-NMDA receptors was measured in oocytes expressing rat brain poly(A)+ RNA. Number of cells examined are 3; format: functional, cell-based; details: Oocyte; method in brief: as §1
[6] = target: T1, Glutamate receptor ionotropic, AMPA (Rattus norvegicus); assay: Inhibition of AMPA(glutamate) preferring non-NMDA receptors was measured in cultured rat cortical neurons. Number of cells examined are 2
Glutamate NMDA receptor [7] = assay: Compound was tested for inhibition of [3H]MK-801 binding to N-methyl-d-aspartate receptors(NMDA) of rat brain cortical membranes.; format: cell membranes, Membrane
Method in brief: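 [³H]MK801 displacement in rat brain cortical membranes, run by a previously described method. Compounds with IC50 < 300 µM were counted as potential NMDA antagonists.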

[8] = target: AMPA receptor (Rattus norvegicus); assay: Inhibition of AMPA(glutamate) preferring non-NMDA receptors was measured in oocytes expressing rat brain poly(A)+ RNA. Number of cells examined are 6; details: Oocyte
[9] = target: T2, Glutamate NMDA receptor (Rattus norvegicus); assay: Inhibition of NMDA(glycine) receptors was measured in oocytes expressing cloned rat brain receptor subunits (NR1a/2C). Number of cells examined are 3; format: functional, cell-based; details: Oocyte
[10] = target: T1, Glutamate receptor ionotropic, AMPA (Rattus norvegicus); assay: Inhibition of AMPA(glutamate) preferring non-NMDA receptors was measured in cultured rat cortical neurons. Number of cells examined are 3
[11] = target: T2, Glutamate NMDA receptor (Rattus norvegicus); assay: Inhibition of NMDA(glycine) receptors was measured in oocytes expressing cloned rat brain receptor subunits (NR1a/2C). Number of cells examined are 2; format: functional, cell-based; details: Oocyte
[12] = target: T1, Glutamate receptor ionotropic, AMPA (Rattus norvegicus); assay: Inhibition of AMPA(glutamate) preferring non-NMDA receptors was measured in oocytes expressing rat brain poly(A)+ RNA. Number of cells examined are 5; format: functional, cell-based; details: Oocyte; method in brief: as §1
[13] = target: T2, Glutamate NMDA receptor (Rattus norvegicus); assay: Inhibition of NMDA(glycine) receptors was measured in oocytes expressing cloned rat brain receptor subunits (NR1a/2C). Number of cells examined are 7; format: functional, cell-based; details: Oocyte
[14] = target: T1, Glutamate receptor ionotropic, AMPA (Rattus norvegicus); assay: Inhibition of AMPA(glutamate) preferring non-NMDA receptors was measured in cultured rat cortical neurons. Number of cells examined are 8

## Cc1cc2[nH]c(=O)c(O)cc(=O)c2cc1C
[1]
  Kb: 3.8 µM
Mus musculus
  ED50: 6.3 mg/kg
[2]
  Kb: 0.086 µM
Glutamate NMDA receptor [3]
  pIC50: 6.62
[4]
  Ratio: 44

## Cc1cc(C)c2c(O)cc(=O)c(=O)[nH]c2c1
Mus musculus
  ED50: 3.9 mg/kg
Glutamate NMDA receptor [3]
  pIC50: 6.52

## O=c1cc(O)c2ccccc2[nH]c1=O
[5]
  Kb: 42 µM
[2]
  Kb: 1.3 µM
Glutamate NMDA receptor [3]
  pIC50: 6.08
[4]
  Ratio: 32
[6]
  Kb: 65 µM

## O=Nc1c(O)c2ccccc2[nH]c(=O)c1=O
Glutamate NMDA receptor [7]
  pIC50: < 3.52

## O=c1cc(O)c2ccc(Br)cc2[nH]c1=O
[2]
  Kb: 0.026 µM
Glutamate NMDA receptor [3]
  pIC50: 7.10
[4]
  Ratio: 100
[8]
  Kb: 2.7 µM

## Cc1cc(C)c2[nH]c(=O)c(O)cc(=O)c2c1
Glutamate NMDA receptor [7]
  pIC50: < 3.52

## O=c1cc(O)c2cc(Br)ccc2[nH]c1=O
Glutamate NMDA receptor [7]
  pIC50: < 3.52

## O=c1cc(O)c2ccc(F)cc2[nH]c1=O
[1]
  Kb: 5.3 µM
[9]
  Kb: 0.21 µM
Glutamate NMDA receptor [3]
  pIC50: 6.31
[4]
  Ratio: 25

## CC(=O)Nc1ccc2[nH]c(=O)c(O)cc(=O)c2c1
Glutamate NMDA receptor [3]
  pIC50: < 4.00

## Cc1c[nH]c(=O)c(O)cc1=O
Glutamate NMDA receptor [7]
  pIC50: < 3.52

## Cc1cccc2[nH]c(=O)c(O)cc(=O)c12
Glutamate NMDA receptor [3]
  pIC50: 4.89

## [N-]=[N+]=Nc1ccc2[nH]c(=O)c(=O)cc(O)c2c1
Glutamate NMDA receptor [7]
  pIC50: < 3.52

## CCc1ccc2c(O)cc(=O)c(=O)[nH]c2c1
Glutamate NMDA receptor [3]
  pIC50: 5.29

## O=C(Nc1ccc2[nH]c(=O)c(=O)cc(O)c2c1)C(F)(F)F
Glutamate NMDA receptor [7]
  pIC50: < 3.52

## Cc1ccc2c(O)cc(=O)c(=O)[nH]c2c1
[1]
  Kb: 9.9 µM
[9]
  Kb: 0.25 µM and 0.47 µM
Glutamate NMDA receptor [3]
  pIC50: 6.89
[4]
  Ratio: 40
[10]
  Kb: 6.4 µM

## Cc1cccc2c(O)cc(=O)c(=O)[nH]c12
Glutamate NMDA receptor [7]
  pIC50: < 3.52

## Cc1ccc(C)c2c(O)cc(=O)c(=O)[nH]c12
Glutamate NMDA receptor [7]
  pIC50: < 3.52

## O=c1cc(O)c(=O)c2ccccc2[nH]1
[11]
  Kb: > 55 µM
Glutamate NMDA receptor [3]
  pIC50: < 4.00

## Cc1cc2[nH]c(=O)c(O)cc(=O)c2c(C)c1[N+](=O)[O-]
Glutamate NMDA receptor [3]
  pIC50: 5.66

## O=c1ccc(=O)c2ccccc2[nH]1
Glutamate NMDA receptor [7]
  pIC50: < 3.52

## Cc1ccc2[nH]c(=O)c(O)cc(=O)c2c1C
Glutamate NMDA receptor [7]
  pIC50: < 3.52

## O=c1cc(O)c2cc([N+](=O)[O-])ccc2[nH]c1=O
Glutamate NMDA receptor [3]
  pIC50: 4.92

## O=c1cc(O)c2ccc(Cl)cc2[nH]c1=O
[12]
  Kb: 2 µM
Mus musculus
  ED50: 13 mg/kg
[13]
  Kb: 0.026 µM
Glutamate NMDA receptor [3]
  pIC50: 7.89
[4]
  Ratio: 77
[14]
  Kb: 10 µM
